From PubChem BioAssay
PAFAH1B2 FP inh: inhibitors of human PAFAH1B2; recombinant PAFAH1B2, FP-rhodamine activity probe, fluorescence polarization; inhibition, % at 3.39 µM; hit rate 1.2% among 340,000;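 active = inhibition above the mean of all tested compounds plus 3 SD, cut at about 24% in these data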;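 also: 0% = enzyme with DMSO and 100% = wells lacking PAFAH1B2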
Target sequence (P68402 whole entry, looked up): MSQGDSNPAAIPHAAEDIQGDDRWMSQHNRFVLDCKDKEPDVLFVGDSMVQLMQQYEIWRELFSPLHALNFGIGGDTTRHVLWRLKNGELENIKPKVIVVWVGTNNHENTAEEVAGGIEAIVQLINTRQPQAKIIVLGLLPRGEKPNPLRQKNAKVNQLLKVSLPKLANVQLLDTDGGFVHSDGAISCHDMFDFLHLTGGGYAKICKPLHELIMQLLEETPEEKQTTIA
ARFGAP1 inhibitor: inhibitors of rat ARFGAP1 | Arfgap1-stimulated ARF1 GTP hydrolysis, GDP FP detection | Q62848 | inhibition, % at 16.5 µM | hit rate 0.26% among 360,000;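 active = inhibition above a per-plate limit, mean inhibition of low control wells plus 3 SD, cut at about 25% in these data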;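 also: 0% = DMSO wells with enzyme and 100% = wells lacking Arfgap1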
Target sequence (Q62848 1-136 limits assumed): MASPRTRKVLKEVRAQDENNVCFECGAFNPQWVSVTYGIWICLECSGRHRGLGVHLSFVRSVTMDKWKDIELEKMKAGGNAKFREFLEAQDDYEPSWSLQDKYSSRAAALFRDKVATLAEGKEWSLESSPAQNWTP
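System: truncated rat Arfgap1 GAP domain / Benchmarks: high control wells lacking Arfgap1, low control full reaction with DMSO / Times: compound-enzyme preincubation 20 min, reaction 120 min, detection 60 min, 25 °C / Repeats: one replicate per compound / Also added: human ARF1(Δ1-17)-GTP substrate / Measured by: Tracer-displacement fluorescence polarization with EDTA stop, 620/688 nm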
PAFAH2 FP inh: inhibitors of human PAFAH2; recombinant PAFAH2, FP-rhodamine activity probe, fluorescence polarization; inhibition, % at 3.39 µM; hit rate 0.99% among 340,000; Q99487;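 active = inhibition above the mean over all tested compounds plus 3 SD, cut at about 30% in these data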;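 also: inhibitors block probe labeling of enzyme so polarization drops; 0% = enzyme with DMSO and 100% = wells lacking PAFAH2 protein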
ASAP1 GAP inh: inhibitors of human ASAP1 ArfGAP activity | Q9ULH1 | ASAP1-stimulated ARF1 GTP hydrolysis, GDP FP detection | inhibition, % at 16.5 µM | hit rate 0.19% among 360,000 | AID 624377; in the data active = inhibition above about 25%;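 also: 0% = vehicle with enzyme and substrate and 100% = no enzyme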
PAFAH1B3 FP inh: inhibitors of human PAFAH1B3 | recombinant PAFAH1B3, FP-rhodamine probe, fluorescence polarization | AID 492972 | Q15102 | hit rate 0.28% among 340,000 | inhibition, % at 3.39 µM;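 active = inhibition above the screen-wide average of all tested compounds plus 3 SD, cut at about 25% in these data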;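 also: 0% = enzyme with DMSO only and 100% = wells lacking PAFAH1B3 protein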
pPAFAH FP inh: inhibitors of human plasma PAF acetylhydrolase (pPAFAH). Q13093. recombinant pPAFAH, FP-rhodamine probe fluorescence polarization. inhibition, % at 3.39 µM. hit rate 1.5% among 330,000;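 active = inhibition above the mean inhibition across the screen plus 3 SD, cut at about 25% in these data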;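 also: inhibitors block binding of the rhodamine activity-based probe so polarization drops; 0% = enzyme with DMSO and 100% = wells lacking pPAFAH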
PAFAH2 FP conf: PAFAH2 (human) inhibition, confirmed. shares compounds with PAFAH2 FP inh. recombinant PAFAH2, FP-rhodamine activity probe, fluorescence polarization. inhibition, % at 3.39 µM. hit rate 65% among 2,300. AID 493030;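 active = mean inhibition over three repeats above a set limit taken from the earlier primary screen, cut at about 30% in these data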;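 also: inhibitor blocks binding of rhodamine activity probe so polarization falls; 0% = enzyme with DMSO and 100% = wells lacking PAFAH2 protein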
An asterisk follows results filed as active; nt = not tested or not shown. The list is not random: actives were taken first. Their share in the collection is about 2.7%.

SMILES	PAFAH1B2 FP inh	ARFGAP1 inhibitor	PAFAH2 FP inh	ASAP1 GAP inh	PAFAH1B3 FP inh	pPAFAH FP inh	PAFAH2 FP conf
CC(NC(=O)c1c(N)[nH]c(C(=O)c2ccc(Cl)cc2)c1-c1ccc(Br)cc1)c1cccc2ccccc12 (stereo not drawn)	nt	-2	nt	-7	nt	nt	nt
COC(=O)c1ccc2c(=O)n(CCCCCC(=O)NC3CCCCC3)c(=O)[nH]c2c1	nt	1	nt	0	nt	nt	nt
COc1ccc([C@H]2C(C(=O)O)=C[C@@H](C(C)(C)C)N2S(=O)(=O)c2ccccc2)cc1	9	3	5	-19	1	-2	nt
O=[N+]([O-])c1ccc(O)c(C=NNc2ccc(S(=O)(=O)O)cc2)c1	6	1	6	-22	9	nt	nt
CC(C)=CC(=O)OCC(=O)Nc1cc([N+](=O)[O-])ccc1F	-8	3	62*	10	0	-8	68*
Cc1ccc(NC(=O)COC(=O)c2ccc(Cl)nc2)cc1S(=O)(=O)N1CCCCC1	-1	-2	36*	3	-1	5	38*
CCCCC(=O)OCC(=O)Nc1ccc(OC(F)F)cc1	-1	-6	25	-5	4	8	nt
O=C(OCc1cc(=O)n2c(n1)sc1ccccc12)c1ccc(O)cc1	0	17	34*	4	4	5	7
COc1ccc(C(=O)OCC(=O)NCC2CCCO2)cc1S(=O)(=O)N1CCCc2ccccc21 (stereo not drawn)	6	-4	34*	-13	-2	10	27
COc1ccccc1CNC(=O)COC(=O)c1ccc(NC(N)=O)cc1	2	0	56*	9	-3	0	52*
CC(C)c1ccc(N(C)C(=O)Cc2c(C(=O)O)n(C)c3ccccc23)cc1	6	7	-6	-4	13	5	nt
Nc1ncccc1C(=O)OCC(=O)NC1CCCCCC1	5	-1	42*	-4	9	6	25
Cc1ccc(NS(=O)(=O)c2cccc(C(=O)NC3CCN(Cc4ccccc4)CC3)c2)cc1	2	-4	2	14	-2	nt	nt
CCOc1ncccc1C(=O)OCc1nnc(-c2ccccc2)o1	1	1	47*	2	7	6	45*
O=C(COC(=O)C1=COCCO1)Nc1ccc(F)cc1	2	7	69*	3	5	7	59*
CN(C)c1ccc(N/C(=N\S(=O)(=O)c2cccs2)c2ccccc2)cc1	4	16	57*	-1	8	4	54*
O=C1CCC(NC(=O)Cc2ccccc2)C(=O)N1 (stereo not drawn)	nt	3	nt	-4	nt	nt	nt
N#C/C(=C\c1ccc(OCc2cccc(C(=O)O)c2)cc1)C(=O)NCc1ccco1	12	-2	37*	-2	13	-3	28
Cc1cc(NS(=O)(=O)c2ccc(NC(=O)c3cnc(Cl)c(Cl)c3)cc2)nc(C)n1	5	-3	7	-7	0	-1	nt
CN(C)S(=O)(=O)c1cc(NC(=O)COC(=O)c2ccc3c(c2)OCO3)ccc1Cl	4	12	57*	2	8	-1	78*
O=C(COC(=O)c1c(F)cccc1Cl)NC1CCCCC1	3	11	66*	-2	5	nt	48*
Cc1ccc(C(=O)O/N=C(\N)Cc2cccc3ccccc23)cc1	-2	7	67*	2	-5	10	74*
O=C(COC(=O)c1ccc2c(c1)OCO2)Nc1ccccc1	1	2	84*	6	4	15	81*
CCn1c(=O)cc(SCC(=O)N(C)Cc2ccccc2)c2ccccc21	4	16	10	-1	3	10	nt
O=C(COC(=O)c1ccc2c(c1)OCO2)Nc1ncc(Cl)cc1Cl	4	-8	40*	11	2	10	37*
CC(C)C1C(=O)N(Cc2cn(CCC3OCCCO3)nn2)CCS(=O)(=O)N1Cc1ccc(-c2ccc(Cl)nc2)cc1 (stereo not drawn)	nt	1	nt	-2	nt	nt	nt
CCN(CC)S(=O)(=O)c1cc(C(=O)OCC(=O)NC(=O)c2cccn2C)ccc1C	6	-7	62*	-6	-4	18	50*
